The text below walks through data of ChEMBL document CHEMBL1141245, “Discovery of novel 1-arylmethyl pyrrolidin-2-yl ethanol amines as calcium-sensing receptor antagonists” (Bioorg Med Chem Lett, 2005).

Experiment [1] has as its target T1, Extracellular calcium-sensing receptor (Homo sapiens, UniProt P41180).
T1 sequence (P41180 whole entry): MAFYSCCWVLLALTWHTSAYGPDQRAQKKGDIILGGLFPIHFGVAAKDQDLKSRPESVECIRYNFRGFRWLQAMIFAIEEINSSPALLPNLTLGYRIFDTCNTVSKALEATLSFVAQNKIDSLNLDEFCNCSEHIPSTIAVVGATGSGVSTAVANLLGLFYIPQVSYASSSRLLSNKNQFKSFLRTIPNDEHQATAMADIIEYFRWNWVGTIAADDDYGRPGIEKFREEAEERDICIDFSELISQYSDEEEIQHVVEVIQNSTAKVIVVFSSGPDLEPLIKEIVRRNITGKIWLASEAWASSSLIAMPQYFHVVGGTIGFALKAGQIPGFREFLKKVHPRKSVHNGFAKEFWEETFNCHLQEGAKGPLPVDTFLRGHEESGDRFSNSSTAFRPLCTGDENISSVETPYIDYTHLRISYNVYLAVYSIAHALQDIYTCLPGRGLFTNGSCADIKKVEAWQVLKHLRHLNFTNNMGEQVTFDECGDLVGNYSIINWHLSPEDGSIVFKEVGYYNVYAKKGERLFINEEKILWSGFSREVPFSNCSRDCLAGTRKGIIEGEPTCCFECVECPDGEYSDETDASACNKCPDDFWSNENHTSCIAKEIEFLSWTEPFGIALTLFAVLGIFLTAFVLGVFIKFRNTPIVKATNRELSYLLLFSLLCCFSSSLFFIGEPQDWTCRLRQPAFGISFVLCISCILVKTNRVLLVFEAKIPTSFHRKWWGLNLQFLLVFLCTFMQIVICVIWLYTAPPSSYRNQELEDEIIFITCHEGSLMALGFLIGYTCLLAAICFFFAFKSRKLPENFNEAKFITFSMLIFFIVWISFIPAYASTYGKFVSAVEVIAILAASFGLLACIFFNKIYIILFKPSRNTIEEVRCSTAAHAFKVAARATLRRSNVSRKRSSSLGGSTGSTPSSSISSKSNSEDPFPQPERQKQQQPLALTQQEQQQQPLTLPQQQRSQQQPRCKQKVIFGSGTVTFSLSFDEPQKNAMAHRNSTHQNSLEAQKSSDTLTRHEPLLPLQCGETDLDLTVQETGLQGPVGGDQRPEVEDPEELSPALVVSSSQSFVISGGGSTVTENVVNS
As to the kind of experiment: Inhibition of intracellular calcium release in human TT cells containing calcium-sensing receptor by FLIPR. The format is functional, cell-based. The procedure, abridged:
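Fluorescence-based intracellular Ca2+ mobilization, read on FLIPR, in human TT cells carrying endogenous calcium-sensing receptor. IC50 values are means of two experiments.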
(In general: A change in cytosolic calcium serves as a functional read-out for many receptors and channels.)

The target in experiment [2] is T2, Extracellular calcium-sensing receptor (Rattus norvegicus, UniProt P48442).
T2 sequence (P48442 whole entry): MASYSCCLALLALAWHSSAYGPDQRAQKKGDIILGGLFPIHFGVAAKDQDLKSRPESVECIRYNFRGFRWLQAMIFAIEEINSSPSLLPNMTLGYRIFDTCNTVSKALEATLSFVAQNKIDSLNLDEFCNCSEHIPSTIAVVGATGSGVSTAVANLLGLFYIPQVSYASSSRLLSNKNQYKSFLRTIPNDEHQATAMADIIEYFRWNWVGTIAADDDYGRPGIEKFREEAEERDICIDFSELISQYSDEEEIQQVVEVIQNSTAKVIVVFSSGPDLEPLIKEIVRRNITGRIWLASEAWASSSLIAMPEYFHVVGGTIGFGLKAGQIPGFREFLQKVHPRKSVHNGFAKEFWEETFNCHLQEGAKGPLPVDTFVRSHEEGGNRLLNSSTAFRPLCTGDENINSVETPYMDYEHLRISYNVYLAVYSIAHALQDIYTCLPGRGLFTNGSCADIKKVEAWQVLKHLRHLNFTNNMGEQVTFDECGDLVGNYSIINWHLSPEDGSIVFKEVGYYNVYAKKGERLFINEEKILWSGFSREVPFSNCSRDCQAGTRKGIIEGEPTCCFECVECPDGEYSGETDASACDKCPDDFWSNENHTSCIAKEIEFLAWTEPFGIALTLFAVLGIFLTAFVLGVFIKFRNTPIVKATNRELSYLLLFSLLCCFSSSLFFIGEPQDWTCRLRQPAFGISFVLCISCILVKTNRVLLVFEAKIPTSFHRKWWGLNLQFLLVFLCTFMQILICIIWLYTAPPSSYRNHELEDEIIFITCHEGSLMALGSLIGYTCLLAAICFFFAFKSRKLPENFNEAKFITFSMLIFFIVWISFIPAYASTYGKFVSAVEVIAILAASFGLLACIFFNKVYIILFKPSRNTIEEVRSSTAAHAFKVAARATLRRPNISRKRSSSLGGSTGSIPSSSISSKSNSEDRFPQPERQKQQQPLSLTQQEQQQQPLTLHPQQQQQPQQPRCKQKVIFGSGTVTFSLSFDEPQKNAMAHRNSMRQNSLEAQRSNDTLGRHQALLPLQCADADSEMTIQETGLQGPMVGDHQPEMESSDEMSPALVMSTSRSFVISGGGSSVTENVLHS
As to the kind of experiment: Inhibition of extracellular calcium-induced inositol triphosphate generation in rat MTC cells expressing calcium-sensing receptor. The format is functional, cell-based.

For the compound `CC(C)(Cc1ccc2ccccc2c1)NC[C@@H](O)COc1cccc(Cl)c1C#N`, the IC50 (in general, the concentration needed to halve the response being measured) worked out at 50 nM in experiment [1] and 530 nM in experiment [2].

Regarding `CC(C)(Cc1ccc2ccccc2c1)NC[C@@H](O)[C@H]1CCCN1Cc1ccccc1[N+](=O)[O-]`, the IC50 in experiment [1] turned out to be 160 nM.

For the compound `CC(C)(Cc1ccc(F)cc1)NC[C@@H](O)COc1cccc(Cl)c1C#N`, the IC50 in experiment [1] came out at 600 nM.

With `CC(C)(Cc1ccc(F)cc1)NC[C@@H](O)CSc1cccc(Cl)c1Cl`, in experiment [1], the IC50 was 6180 nM.

For the compound `CC(C)(Cc1ccc2ccccc2c1)NC[C@@H](O)[C@H]1CCCN1Cc1cccc(F)c1O`, the 50% inhibitory concentration (IC50) in experiment [1] was 140 nM; in experiment [2] it was 2560 nM.

Take `CC(C)(Cc1ccc2ccccc2c1)NC[C@@H](O)[C@H]1CCCN1Cc1ccc([N+](=O)[O-])cc1`: the concentration for half-maximal inhibition (IC50) in experiment [1] worked out at 790 nM.

In the case of `CC(C)(Cc1ccc2ccccc2c1)NC[C@@H](O)[C@H]1CCCN1Cc1ccc(C#N)cc1`, in experiment [1], the IC50 was found to be 250 nM.

For the compound `CC(C)(Cc1ccc2ccccc2c1)NC[C@@H](O)[C@H]1CCCN1Cc1cccc(C#N)c1`, the IC50 in experiment [1] was determined as 190 nM; in experiment [2] it was 2200 nM.

As for `CC(C)(Cc1ccc2ccccc2c1)NCCCOc1cccc(Cl)c1C#N`, in experiment [1], the IC50 came out at 880 nM.

`CC(C)(Cc1cc2ccccc2s1)NC[C@H](O)COc1ccccc1C#N`: the IC50 in experiment [1] came out at 60 nM.

As to `CC(C)(Cc1ccc2ccccc2c1)NC[C@H](O)[C@H]1CCCN1Cc1ccccc1C#N`, the IC50 in experiment [1] turned out to be 1270 nM.

Regarding `CC(C)(Cc1csc2ccccc12)NC[C@@H](O)[C@H]1CCCN1Cc1cccc(C#N)c1`, in experiment [1], the IC50 came out at 1000 nM.

Take `CC(C)(Cc1ccccc1)NC[C@H](O)COc1ccccc1S(C)(=O)=O`: the IC50 in experiment [1] is 9430 nM.

Consider `CC(C)(Cc1ccc2ccccc2c1)NC[C@@H](O)[C@H]1CCCN1Cc1cccc(O)c1`, for which, in experiment [1], the IC50 came out at 1160 nM.

Consider `CC(C)(Cc1ccc2ccccc2c1)NC[C@H](O)COc1cccc(Cl)c1C#N`, for which the IC50 in experiment [1] worked out at 50 nM.

For `CC(C)(Cc1cc2ccccc2s1)NC[C@@H](O)[C@H]1CCCN1Cc1cccc(C#N)c1`, in experiment [1], the IC50 was 270 nM.

For `CC(C)(Cc1ccc2ccccc2c1)NC[C@@H](O)[C@H]1CCCN1Cc1ccccc1C#N`, in experiment [1], the IC50 was found to be 340 nM.

With `COc1cccc(CN2CCC[C@@H]2[C@H](O)CNC(C)(C)Cc2ccc3ccccc3c2)c1O`, the IC50 in experiment [1] worked out at 1560 nM.

Regarding `N#Cc1c(Cl)cccc1OC[C@H](O)CNc1ccc2ccccc2c1`, the IC50 in experiment [1] was found to be 4600 nM.

For `CC(C)(Cc1ccc2ccccc2c1)NC[C@@H](O)[C@H]1CCCN1Cc1cccc(F)c1F`, the IC50 in experiment [1] was 360 nM.

On to `CC(C)(Cc1ccc2ccccc2c1)NC[C@@H](O)[C@H]1CCCN1Cc1cccc(C(=O)O)c1`, for which, in experiment [1], the IC50 turned out to be 6840 nM.

As to `CC(C)(Cc1ccc(F)cc1)NC[C@@H](O)COc1ccc(OC(F)(F)F)cc1`, the IC50 in experiment [1] came out at 3300 nM.

In the case of `CC(C)(Cc1ccc2ccccc2c1)NC[C@@H](O)[C@H]1CCCN1Cc1ccccc1O`, the IC50 in experiment [1] is 970 nM.

For the compound `CC(C)(Cc1ccc2ccccc2c1)NC[C@@H](O)[C@H]1CCCN1Cc1cccc(F)c1`, in experiment [1], the IC50 was 750 nM.

With `COc1ccc(CC(C)(C)NC[C@H](O)COc2cccc(OC)c2)cc1`, in experiment [1], the IC50 was 1390 nM.

On to `CC(C)(Cc1ccc2ccccc2c1)NC[C@@H](O)[C@H]1CCCN1Cc1cccc(Cl)c1C#N`, for which, in experiment [1], the IC50 was 240 nM.

Take `CC(C)(Cc1ccc2ccccc2c1)NC[C@@H](O)[C@H]1CCCN1Cc1cccc(Br)c1`: the concentration for half-maximal inhibition (IC50) in experiment [1] is 1570 nM.

Turning to `COc1cccc(CN2CCC[C@@H]2[C@H](O)CNC(C)(C)Cc2ccc3ccccc3c2)c1`, in experiment [1], the IC50 came to 1190 nM.

With `COc1ccc(CC(C)(C)NC[C@@H](O)[C@H]2CCCN2Cc2cccc(C#N)c2)cc1`, the IC50 in experiment [1] is 2670 nM.

`CN(C[C@@H](O)COc1cccc(Cl)c1C#N)C(C)(C)Cc1ccc2ccccc2c1`: in experiment [1], the IC50 is 270 nM.

On to `CC(C)(Cc1cc2ccccc2[nH]1)NC[C@H](O)COc1ccccc1C#N`, for which the IC50 in experiment [1] turned out to be 100 nM.

As for `CC(C)(Cc1ccc2ccccc2c1)NC[C@@H](O)[C@H]1CCCN1Cc1cccc([N+](=O)[O-])c1O`, the IC50 in experiment [1] came to 140 nM.

`CC(C)(Cc1ccc2ccccc2c1)NC[C@@H](O)[C@H]1CCCN1Cc1cccc([N+](=O)[O-])c1`: the IC50 in experiment [1] came out at 140 nM.

For the compound `N#Cc1c(Cl)cccc1OC[C@H](O)CNCCc1ccc2ccccc2c1`, the concentration for half-maximal inhibition (IC50) in experiment [1] stood at 3860 nM.

In the case of `CC(C)(Cc1nc2ccccc2s1)NC[C@@H](O)[C@H]1CCCN1Cc1cccc(C#N)c1`, in experiment [1], the IC50 was 1350 nM.

As for `CC(C)(Cc1ccc2ccccc2c1)NC[C@@H](O)COc1ccccc1C#N`, the IC50 in experiment [1] was 30 nM.

Consider `CC(C)(Cc1nc2ccccc2[nH]1)NC[C@@H](O)[C@H]1CCCN1Cc1cccc(C#N)c1`, for which, in experiment [1], the IC50 stood at 2840 nM.

Consider `CC(C)(Cc1ccc2ccccc2c1)NC[C@@H](O)[C@H]1CCCN1C(=O)c1cccc(C#N)c1`, for which the IC50 in experiment [1] is 8430 nM.

Take `CC(C)(Cc1ccc2ccccc2c1)NC[C@@H](O)[C@H]1CCCN1Cc1cccc(-c2ccccc2)c1`: the IC50 in experiment [1] is 2470 nM.

On to `COc1ccc(CC(C)(C)NCC(O)COc2ccc(S(C)(=O)=O)c(C)c2)cc1` (centres undefined), for which the IC50 in experiment [1] worked out at 11400 nM.

In the case of `CC(C)(Cc1cc2ccccc2[nH]1)NC[C@@H](O)[C@H]1CCCN1Cc1cccc(C#N)c1`, the IC50 in experiment [1] came to 440 nM.
